# According to ChEMBL document CHEMBL4725346, “Syntheses and Evaluation of New Bisacridine Derivatives for Dual Binding of G-Quadruplex and i-Motif in Regulating Oncogene c-myc Expression” (J Med Chem, 2020):
# Experiments:
# [1] = Stabilization of 5'-FAM/3'-TAMRA labeled hairpin DNA F10T (unknown origin) assessed as change in melting temperature at 1 uM by FRET assay (reference value: 59.1 degreeC)
# [2] = target: Quadruplex DNA; assay: Binding affinity to 5'-biotin labeled c-myc promoter G-quadruplex DNA Pu27 (unknown origin) by surface plasmon resonance method; type: nucleic-acid assay
# In short: (§1)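 SPR: 5'-biotin DNA diluted to 1 μM and captured (1000 RU) on a sensor chip, with a blank cell as reference. Running buffers: Py33 in 20 mM MES pH 5.8, 100 mM KCl, 0.05% Tween-20; Pu27 and duplex in 50 mM Tris-HCl pH 7.4, 100 mM KCl. Six ligand concentrations serially diluted from DMSO stock. Association 260 s, dissociation 300 s at 25 °C; NaOH regeneration; blank sensorgrams subtracted.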
# [3] = Stabilization of 5'-FAM/3'-TAMRA labeled c-myc promoter i-motif DNA FPy33T (unknown origin) assessed as change in melting temperature at 1 uM by FRET assay (reference value: 53.2 degreeC)
# In short: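 FRET melting of dual FAM/TAMRA-labelled FPy33T annealed in 1× BPES (30 mM potassium phosphate, 1 mM EDTA, 100 mM KCl), pH 5.5. Final 0.2 µM DNA with or without ligand. Excitation 470 nm, emission 530 nm, read every 1 °C over 37–99 °C. ΔTm taken against DNA alone.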
# [4] = Binding affinity to 5'-biotin labeled c-myc promoter i-motif DNA Py33 (unknown origin) by surface plasmon resonance method; in short: as §1
# [5] = test system: Quadruplex DNA; assay: Stabilization of 5'-FAM/3'-TAMRA labeled c-myc promoter G-quadruplex DNA FPu22T (unknown origin) assessed as change in melting temperature at 1 uM by FRET assay (reference value: 66.5 degreeC); type: nucleic-acid assay
# In short: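 FRET melting of dual FAM/TAMRA-labelled FPu22T annealed in 10 mM Tris-HCl pH 7.4 with KCl. Final 0.2 µM DNA with or without ligand. Excitation 470 nm, emission 530 nm, read every 1 °C over 37–99 °C on a real-time PCR cycler. ΔTm = Tm(DNA+ligand) − Tm(DNA).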
# [6] = target: dsDNA; assay: Binding affinity to 5'-biotin labeled duplex DNA (unknown origin) by surface plasmon resonance method; type: nucleic-acid assay; in short: as §1
# [7] = target: ssDNA; assay: Binding affinity to 5'-biotin labeled single-stranded DNA Py33 (unknown origin) by surface plasmon resonance method; type: nucleic-acid assay
# [8] = test system: SiHa; assay: Antiproliferative activity against human SiHa cells after 48 hrs by MTT assay; type: functional, cell-based
# In short: (§2)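 Cells seeded at 5.0×10^3 per well, pre-incubated 12 h at 37 °C, 5% CO2, then exposed to compounds for 48 h; DMSO-only control. MTT (2.5 mg/mL) added for 4 h, formazan dissolved in DMSO, absorbance at 570 nm. Each dose tested in triplicate; IC50 from percentage survival relative to negative control.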
# [9] = test system: A-375; assay: Antiproliferative activity against human A-375 cells after 48 hrs by MTT assay; type: functional, cell-based; conditions: A-375, 48 h; in short: as §2
# [10] = test system: A549; assay: Antiproliferative activity against human A549 cells after 48 hrs by MTT assay; type: functional, cell-based; conditions: A549, 48 h; in short: as §2
# [11] = test system: HeLa; assay: Antiproliferative activity against human Hela cells after 48 hrs by MTT assay; type: functional, cell-based; in short: as §2
# [12] = test system: Huh-7; assay: Antiproliferative activity against human Huh-7 cells after 48 hrs by MTT assay; type: functional, cell-based; conditions: Huh-7, 48 h; in short: as §2
# [13] = test system: U2OS; assay: Antiproliferative activity against human U2OS cells after 48 hrs by MTT assay; type: functional, cell-based; in short: as §2
# [14] = test system: HCT-116; assay: Antiproliferative activity against human HCT-116 cells after 48 hrs by MTT assay; type: functional, cell-based; conditions: HCT-116, 48 h; in short: as §2
Structure (SMILES),ΔTm [1] [°C],Kd [2] [nM],ΔTm [3] [°C],Kd [4] [nM],ΔTm [5] [°C],Kd [6] [nM],Kd [7] [nM],IC50 [9] [nM],IC50 [10] [nM],IC50 [11] [nM],IC50 [12] [nM],IC50 [13] [nM],IC50 [14] [nM],IC50 [8] [nM]
Cc1ccc2nc3ccccc3c(NCCCCCCNc3c4ccccc4nc4ccc(C)cc34)c2c1,1.7,14300,1.2,25100,10,–,–,–,–,–,–,–,–,–
Cc1ccc2nc3ccc(C)cc3c(NCCCCCCCNc3c4cc(C)ccc4nc4ccc(C)cc34)c2c1,1.8,6100,1.4,–,15.7,10700,8800,–,–,–,–,–,–,–
CN(CCCNc1c2ccccc2nc2ccccc12)CCCNc1c2ccccc2nc2ccccc12,10.8,18300,7.3,9100,7.7,8100,–,120,350,340,800,130,190,2510
Cc1ccc2nc3ccc(C)cc3c(NCCCCCNc3c4cc(C)ccc4nc4ccc(C)cc34)c2c1,2.7,7300,1,–,11,33600,23700,510,720,660,2810,1330,950,1660
Cc1ccc2nc3ccc(C)cc3c(NCCCNc3c4cc(C)ccc4nc4ccc(C)cc34)c2c1,0.7,9200,2.4,–,14.1,35400,–,2480,1710,1360,6200,2940,6250,3820
c1ccc2c(NCCCCCCCNc3c4ccccc4nc4ccccc34)c3ccccc3nc2c1,9.3,11600,0.6,–,8.8,7400,14700,–,–,–,–,–,–,–
Cc1ccc2nc3ccccc3c(NCCCCCCCNc3c4ccccc4nc4ccc(C)cc34)c2c1,3.6,10300,3.4,–,15.3,24800,–,–,–,–,–,–,–,–
Cc1ccc2nc3ccccc3c(NCCCCCNc3c4ccccc4nc4ccc(C)cc34)c2c1,1.9,16300,0.2,14500,11.4,–,26100,1830,830,1650,3670,1420,1680,2520

# Now those with a lower Kd [2], led by results:
ΔTm [1] [°C],Kd [2] [nM],ΔTm [3] [°C],Kd [4] [nM],ΔTm [5] [°C],Kd [6] [nM],Kd [7] [nM],IC50 [9] [nM],IC50 [10] [nM],IC50 [11] [nM],IC50 [12] [nM],IC50 [13] [nM],IC50 [14] [nM],Structure (SMILES),IC50 [8] [nM]
2.2,4300,1.3,–,14,10100,13700,2050,1730,2620,5560,1600,3510,c1ccc2c(NCCCNc3c4ccccc4nc4ccccc34)c3ccccc3nc2c1,3060
4.8,2900,2,3800,8.6,11800,–,–,–,–,–,–,–,COC(=O)c1ccc2nc3ccc(C)cc3c(NCCCNCCNCCCNc3c4cc(C)ccc4nc4ccc(C(=O)OC)cc34)c2c1,–
0.8,2900,9.1,16000,10.4,–,6800,1920,470,1470,2680,550,2060,Cc1ccc2nc3ccc(C)cc3c(NCCCCNc3c4cc(C)ccc4nc4ccc(C)cc34)c2c1,3700
2,1600,0.4,–,13.9,–,–,920,320,1360,3290,790,910,Cc1ccc2nc3ccccc3c(NCCCCNc3c4ccccc4nc4ccc(C)cc34)c2c1,2440
2.7,1100,10.1,12400,16.8,–,4700,–,–,–,–,–,–,Cc1ccc2nc3ccc(C)cc3c(NCCCCCCNc3c4cc(C)ccc4nc4ccc(C)cc34)c2c1,–
